From ChEMBL document CHEMBL4431364, “Discovery and synthetic optimization of a novel scaffold for hydrophobic tunnel-targeted autotaxin inhibition” (Bioorg Med Chem, 2016)
The source made the active and inactive calls. No cut-off for these calls is given here.

Assays:
[1] = molecular target: T1, Glycerophosphocholine cholinephosphodiesterase ENPP6 (Homo sapiens) (UniProt Q6UWR7); assay: Inhibition of C-terminal FLAG tagged human recombinant NPP6 expressed in insect sf9 cells assessed as remaining enzyme activity response at 10 uM using pNPPC as substrate measured every 2 mins for 1 hr by […]
T1 sequence (whole entry): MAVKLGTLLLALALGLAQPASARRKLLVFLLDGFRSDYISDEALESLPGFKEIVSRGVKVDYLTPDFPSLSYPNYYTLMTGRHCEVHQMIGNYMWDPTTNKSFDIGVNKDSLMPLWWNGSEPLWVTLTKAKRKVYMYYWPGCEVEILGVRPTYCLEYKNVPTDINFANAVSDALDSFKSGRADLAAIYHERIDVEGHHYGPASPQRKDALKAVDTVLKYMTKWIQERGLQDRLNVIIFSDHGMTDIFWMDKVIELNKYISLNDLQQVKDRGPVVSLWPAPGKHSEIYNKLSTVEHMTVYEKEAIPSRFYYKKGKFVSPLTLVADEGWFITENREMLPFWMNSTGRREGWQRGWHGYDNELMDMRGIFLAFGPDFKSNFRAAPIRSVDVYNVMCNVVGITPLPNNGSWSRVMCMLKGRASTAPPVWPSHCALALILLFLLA
Procedure, shortened: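 Final 10 nM human FLAG-fusion NPP6, 10 μM compound, 10 μM pNPPC in 500 mM NaCl, 100 mM Tris-HCl, 0.05% Triton X-100, pH 9. A405 at 37 °C every 2 min for 1 h. Background absorbance subtracted. Mean percent response relative to enzyme-only control (no-enzyme = 0%). Triplicate.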

[2] = molecular target: T2, Ectonucleotide pyrophosphatase/phosphodiesterase family member 7 (Homo sapiens) (UniProt Q6UWV6); assay: Inhibition of C-terminal FLAG tagged human recombinant NPP7 expressed in insect sf9 cells assessed as remaining enzyme activity response at 10 uM using pNPPC as substrate measured every 2 mins for 1 hr by […]
T2 sequence (whole entry): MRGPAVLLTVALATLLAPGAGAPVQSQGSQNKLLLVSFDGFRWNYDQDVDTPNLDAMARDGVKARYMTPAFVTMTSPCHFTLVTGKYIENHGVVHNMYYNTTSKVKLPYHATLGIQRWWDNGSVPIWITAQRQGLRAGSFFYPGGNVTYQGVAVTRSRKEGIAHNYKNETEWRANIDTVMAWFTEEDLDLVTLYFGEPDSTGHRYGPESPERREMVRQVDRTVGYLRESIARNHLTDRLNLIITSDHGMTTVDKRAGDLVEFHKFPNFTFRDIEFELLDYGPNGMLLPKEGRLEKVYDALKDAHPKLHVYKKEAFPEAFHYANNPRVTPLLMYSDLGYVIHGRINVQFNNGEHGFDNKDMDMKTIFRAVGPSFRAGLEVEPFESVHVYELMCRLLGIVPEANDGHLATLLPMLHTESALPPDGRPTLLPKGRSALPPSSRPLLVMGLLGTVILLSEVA
Procedure, shortened: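 Human FLAG-fusion NPP7 (10 nM final) with 10 μM compound and 10 μM pNPPC in 50 mM Tris-HCl, 150 mM NaCl, 10 mM taurocholate, pH 8. Absorbance at 405 nm, 37 °C, every 2 min for an hour. Background subtracted. Mean percent of enzyme-only response (no-enzyme = 0%). Triplicate.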

Autotaxin [3] = molecular target: T3, Autotaxin (Homo sapiens, UniProt Q13822); assay: Inhibition of C-terminal FLAG tagged human recombinant ATX expressed in insect sf9 cells using FS-3 as substrate measured every 2 mins for 60 mins by FRET assay
Procedure, shortened: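 Dose response over 0.03 to 30 μM compound, 10 nM human FLAG-fusion ATX, 1 μM FS-3 in pH 8.0 Tris/BSA assay buffer. Fluorescence at 485/520 nm every 2 min for 60 min at 37 °C, normalized to no-ATX and no-compound controls. IC50 by non-linear regression. Triplicate.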

Autotaxin [4] = molecular target: T3, Autotaxin; assay: Inhibition of C-terminal FLAG tagged human recombinant ATX expressed in insect sf9 cells at 10 uM using FS-3 as substrate measured every 2 mins for 60 mins by FRET assay
Procedure, shortened: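 10 μM compound with 10 nM human FLAG-fusion ATX in pH 8.0 Tris buffer (30 μM BSA, 1 mM CaCl2, 1 mM MgCl2, 5 mM KCl, 140 mM NaCl) and 1 μM FS-3. Fluorescence at ex 485/em 520 nm read every 2 min for 60 min at 37 °C. Normalized to no-ATX (0%) and ATX without compound (100%). Triplicate.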

Autotaxin [5] = molecular target: T3, Autotaxin; assay: Inhibition of C-terminal FLAG tagged human recombinant ATX expressed in insect sf9 cells using pNP-TMP as substrate measured every 2 mins for 60 mins by absorbance
Procedure, shortened: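 Dose response 0.03 to 30 μM compound against 10 nM human FLAG-fusion ATX with 1 mM pNP-TMP in pH 8.0 Tris/BSA buffer. A405 every 2 min for 60 min at 37 °C, normalized to no-enzyme and uninhibited controls. IC50 by non-linear regression. Triplicate.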

Autotaxin [6] = molecular target: T3, Autotaxin; assay: Inhibition of C-terminal FLAG tagged human recombinant ATX expressed in insect sf9 cells at 10 uM using pNP-TMP as substrate measured every 2 mins for 60 mins by absorbance
[7] = molecular target: Lysophosphatidic acid receptor 4 (Homo sapiens) (UniProt Q99677); assay: Agonist activity at LPA receptor 4 (unknown origin) assessed as calcium mobilization after 30 mins by fluorescence analysis; assay type: functional
Sequence of Lysophosphatidic acid receptor 4 (Homo sapiens) (Q99677 whole entry): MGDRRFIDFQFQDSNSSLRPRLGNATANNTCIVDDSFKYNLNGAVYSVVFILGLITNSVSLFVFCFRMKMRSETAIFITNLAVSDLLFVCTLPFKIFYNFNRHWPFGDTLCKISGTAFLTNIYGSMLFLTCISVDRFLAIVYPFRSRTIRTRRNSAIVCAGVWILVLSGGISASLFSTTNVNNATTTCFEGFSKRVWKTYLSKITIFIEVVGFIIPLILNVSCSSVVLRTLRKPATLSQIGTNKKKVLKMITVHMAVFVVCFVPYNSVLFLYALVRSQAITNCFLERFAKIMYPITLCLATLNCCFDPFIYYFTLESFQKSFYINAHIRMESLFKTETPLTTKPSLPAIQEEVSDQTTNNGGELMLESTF

[8] = molecular target: Lysophosphatidic acid receptor 5 (Homo sapiens) (UniProt Q9H1C0); assay: Antagonist activity at LPA receptor 5 (unknown origin) assessed as inhibition of LPA induced calcium mobilization at 0.01 to 10 uM after 30 mins by fluorescence analysis; assay type: functional
Sequence of Lysophosphatidic acid receptor 5 (Homo sapiens) (Q9H1C0 whole entry): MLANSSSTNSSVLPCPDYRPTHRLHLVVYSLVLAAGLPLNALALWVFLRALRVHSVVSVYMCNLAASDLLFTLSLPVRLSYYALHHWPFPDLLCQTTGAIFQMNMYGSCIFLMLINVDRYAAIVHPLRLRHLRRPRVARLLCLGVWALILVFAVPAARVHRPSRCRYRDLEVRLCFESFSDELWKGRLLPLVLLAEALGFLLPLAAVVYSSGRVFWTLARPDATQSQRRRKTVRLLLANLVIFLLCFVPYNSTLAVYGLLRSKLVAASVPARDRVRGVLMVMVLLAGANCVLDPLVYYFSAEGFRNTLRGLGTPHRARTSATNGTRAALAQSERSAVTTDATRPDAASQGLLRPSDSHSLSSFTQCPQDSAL

[9] = molecular target: Lysophosphatidic acid receptor 1 (Homo sapiens) (UniProt Q92633); assay: Agonist activity at LPA receptor 1 (unknown origin) assessed as calcium mobilization after 30 mins by fluorescence analysis; assay type: functional
Sequence of Lysophosphatidic acid receptor 1 (Homo sapiens) (Q92633 whole entry): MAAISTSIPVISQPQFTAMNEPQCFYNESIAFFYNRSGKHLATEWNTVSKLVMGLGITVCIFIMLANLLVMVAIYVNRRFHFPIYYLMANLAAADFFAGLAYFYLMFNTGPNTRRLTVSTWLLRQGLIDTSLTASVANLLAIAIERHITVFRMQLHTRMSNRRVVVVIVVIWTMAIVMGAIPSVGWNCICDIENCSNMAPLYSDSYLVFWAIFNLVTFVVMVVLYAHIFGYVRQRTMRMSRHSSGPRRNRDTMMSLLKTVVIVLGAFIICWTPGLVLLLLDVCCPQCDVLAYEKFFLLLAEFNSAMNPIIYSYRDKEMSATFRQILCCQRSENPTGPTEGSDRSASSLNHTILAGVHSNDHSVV

[10] = molecular target: T4, Lysophosphatidic acid receptor 3 (Homo sapiens) (UniProt Q9UBY5); assay: Agonist activity at LPA receptor 3 (unknown origin) assessed as calcium mobilization after 30 mins by fluorescence analysis; assay type: functional
T4 sequence (whole entry): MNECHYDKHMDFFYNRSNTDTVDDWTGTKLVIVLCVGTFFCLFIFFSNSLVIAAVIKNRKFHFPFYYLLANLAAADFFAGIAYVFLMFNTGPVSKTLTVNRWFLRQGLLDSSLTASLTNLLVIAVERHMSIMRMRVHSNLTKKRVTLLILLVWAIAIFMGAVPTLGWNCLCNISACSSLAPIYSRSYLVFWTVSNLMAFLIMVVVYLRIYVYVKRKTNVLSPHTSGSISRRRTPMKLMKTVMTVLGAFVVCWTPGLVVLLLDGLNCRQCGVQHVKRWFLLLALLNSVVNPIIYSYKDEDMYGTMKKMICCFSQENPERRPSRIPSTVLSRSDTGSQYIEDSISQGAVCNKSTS

[11] = molecular target: Lysophosphatidic acid receptor 2 (Mus musculus) (UniProt Q9JL06); assay: Antagonist activity at LPA receptor 2 in double knockout MEF assessed as inhibition of LPA induced calcium mobilization at 0.01 to 10 uM after 30 mins by fluorescence analysis; assay type: functional, cell-based
Sequence of Lysophosphatidic acid receptor 2 (Mus musculus) (Q9JL06 whole entry): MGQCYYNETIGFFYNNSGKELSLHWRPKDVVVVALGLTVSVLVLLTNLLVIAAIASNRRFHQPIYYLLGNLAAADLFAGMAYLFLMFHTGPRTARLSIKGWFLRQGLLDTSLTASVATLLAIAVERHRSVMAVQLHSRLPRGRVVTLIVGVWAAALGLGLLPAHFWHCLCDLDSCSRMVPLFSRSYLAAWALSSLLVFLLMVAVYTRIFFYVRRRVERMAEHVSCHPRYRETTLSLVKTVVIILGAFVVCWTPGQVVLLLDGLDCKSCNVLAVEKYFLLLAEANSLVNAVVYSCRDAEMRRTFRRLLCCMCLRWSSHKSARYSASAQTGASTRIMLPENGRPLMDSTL

[12] = molecular target: Lysophosphatidic acid receptor 2 (Mus musculus) (UniProt Q9JL06); assay: Potentiation of LPA induced activity at LPA receptor 2 in double knockout MEF assessed as calcium mobilization at 0.01 to 10 uM after 30 mins in presence of BSA by Fura-2AM based fluorescence analysis; assay type: functional, cell-based
[13] = molecular target: Lysophosphatidic acid receptor 1 (Homo sapiens) (UniProt Q92633); assay: Antagonist activity at LPA receptor 1 (unknown origin) assessed as inhibition of LPA induced calcium mobilization at 0.01 to 10 uM after 30 mins by fluorescence analysis; assay type: functional
Autotaxin [14] = molecular target: T3, Autotaxin; assay: Potency index, ratio of IC50 for GRI392104 to IC50 for test compound for inhibition of C-terminal FLAG tagged human recombinant ATX expressed in insect sf9 cells using FS-3 as substrate measured every 2 mins for 60 mins by FRET assay
[15] = molecular target: Lysophosphatidic acid receptor 4 (Homo sapiens) (UniProt Q99677); assay: Antagonist activity at LPA receptor 4 (unknown origin) assessed as inhibition of LPA induced calcium mobilization at 0.01 to 10 uM after 30 mins by fluorescence analysis; assay type: functional
[16] = molecular target: Lysophosphatidic acid receptor 5 (Homo sapiens) (UniProt Q9H1C0); assay: Agonist activity at LPA receptor 5 (unknown origin) assessed as calcium mobilization after 30 mins by fluorescence analysis; assay type: functional
[17] = molecular target: Lysophosphatidic acid receptor 2 (Mus musculus) (UniProt Q9JL06); assay: Agonist activity at LPA receptor 2 in double knockout MEF assessed as calcium mobilization after 30 mins by fluorescence analysis; assay type: functional, cell-based
[18] = molecular target: T4, Lysophosphatidic acid receptor 3 (Homo sapiens); assay: Antagonist activity at LPA receptor 3 (unknown origin) assessed as inhibition of LPA induced calcium mobilization at 0.01 to 10 uM after 30 mins by fluorescence analysis; assay type: functional

Row | SMILES | Activity [1] [%] | Activity [2] [%] | IC50 (Autotaxin [3]) [µM] | inhibition (Autotaxin [4]) [%] | IC50 (Autotaxin [5]) [µM] | inhibition (Autotaxin [6]) [%] | further results
1 | O=C(O)c1cccc(N2CCN(C(=O)COc3ccc(Cl)cc3)CC2)c1 | 93.4 | 89.2 | 3.7 | 79.8 | 6.2 | 56.6 | 
2 | O=C(COc1cc(Cl)cc(Cl)c1)N1CCN(c2ccccc2[N+](=O)[O-])CC1 | 93.4 | 99 | 3 | 77.7 | 11.4 | 46.8 | 
3 | O=C(O)c1cccc(N2CCN(C(=O)COc3cc(Cl)cc(Cl)c3)CC2)c1 |  |  | 7.3 | 54.6 | 5.2 | 56.2 | 
4 | O=C(COc1cc(Cl)cc(Cl)c1)N1CCN(c2ccc([N+](=O)[O-])cc2)CC1 | 95.8 | 93.1 | 2.3 | 63 |  | 20.4 | 
5 | O=C(COc1ccc(Cl)cc1Cl)N1CCN(c2cccc([N+](=O)[O-])c2)CC1 | 89.8 | 89.5 | 3.4 | 73.2 |  | 7.3 | 
6 | O=C(COc1cc(Cl)cc(Cl)c1)N1CCN(c2cccc([N+](=O)[O-])c2)CC1 | 89.8 | 102 | 0.67 | 84.3 | 8.9 | 52.1 | Activity [7]: inactive; inhibition [8]: inactive; Activity [9]: inactive; Activity [10]: inactive; inhibition [11]: inactive; Activity [12]: Active; inhibition [13]: inactive; Ratio IC50 (Autotaxin [14]): 6; inhibition [15]: inactive; Activity [16]: inactive; Activity [17]: inactive; inhibition [18]: inactive
7 | O=C(COc1ccc(C(F)(F)F)cc1)N1CCN(c2ccccc2[N+](=O)[O-])CC1 |  |  | 4.7 | 72.6 | 11.3 | 44.7 | 
8 | O=C(CCCOc1ccc(Cl)cc1Cl)N1CCN(c2ccc([N+](=O)[O-])cc2)CC1 | 92.2 | 86.3 | 4 | 65.5 |  | 27.7 | 
9 | O=C(O)c1ccccc1N1CCN(C(=O)COc2cc(Cl)cc(Cl)c2)CC1 | 91 | 90.2 | 2.2 | 59.8 |  | 23.4 | 
10 | O=C(O)c1ccccc1N1CCN(C(=O)COc2ccc(C(F)(F)F)cc2)CC1 | 97.6 | 90.5 | 1.8 | 89.1 |  | 43.7 | 
11 | O=C(O)c1cccc(N2CCN(C(=O)COc3cccc(Cl)c3)CC2)c1 | 96.4 | 84.3 | 2.6 | 80 |  | 37.1 | 
